Square brackets hold non-standard residues; d marks the D form. Peptide text beside a SMILES is read from it. Dmt = Cc1cc(O)cc(C)c1C[C@H](N)C(=O)O; Tic = O=C(O)[C@@H]1Cc2ccccc2CN1
Assays:
[1] = molecular target: Mu-type opioid receptor (Cavia porcellus, UniProt P97266); test: In vitro inhibitory activity against electrically evoked contractions of guinea pig ileum (GPI); type: functional, tissue-based
Procedure, shortened: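 Isolated tissue bioassay. IC50 read from concentration–response curves of agonist inhibition. Mean ± SE of at least five fresh tissue samples, with an internal standard peptide run for each tissue.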

[2] = molecular target: Delta-type opioid receptor (Mus musculus, UniProt P32300); test: In vitro inhibitory activity against electrically evoked contractions of in mouse vas deferens (MVD); type: functional, tissue-based
[3] = molecular target: Mu-type opioid receptor (Rattus norvegicus, UniProt P33535); test: Inhibition of [3H]DAGO binding to Opioid receptor mu 1 of rat brain P2 synaptosomes; type: subcellular
Procedure, shortened: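 Competition binding on rat brain P2 synaptosomes. Synaptosomes were preincubated 60 min at room temperature in 0.1 M NaCl, 0.4 mM GDP, 50 mM HEPES pH 7.5 and 50 µg/mL soybean trypsin inhibitor to strip endogenous opioids, then washed, stored at -80 °C, and labelled with [3H]DAGO. Incubation ran 2 h at room temperature to equilibrium. Nonspecific binding was set with 2 µM unlabelled peptide. Bound ligand was collected by GF/C filtration and counted. Five to eight doses in duplicate, 3–5 repetitions on separate preparations, mean ± SE. Ki by Cheng–Prusoff.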

[4] = molecular target: Delta-type opioid receptor (Mus musculus) (UniProt P32300); test: In vitro inhibitory activity against electrically evoked contractions of the mouse vas deferens (MVD); type: functional, tissue-based
[5] = molecular target: Delta-type opioid receptor (Rattus norvegicus, UniProt P33533); test: Inhibition of [3H]DPDPE binding to Opioid receptor delta 1 of rat brain P2 synaptosomes; type: subcellular
Procedure, shortened: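 Rat brain P2 synaptosomes, pretreated 60 min at room temperature in 0.1 M NaCl, 0.4 mM GDP, 50 mM HEPES pH 7.5 and 50 µg/mL trypsin inhibitor, then washed and frozen at -80 °C. Competition against [3H]DPDPE for 2 h at room temperature. Nonspecific binding defined with 2 µM unlabelled peptide. Filtered on GF/C and counted. Five to eight doses in duplicate, 3–5 independent preparations, mean ± SE. Ki via Cheng–Prusoff.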

[6] = Relative binding to mu and delta opioid receptors (ratio of Ki)
[7] = molecular target: Delta-type opioid receptor (Mus musculus) (UniProt P32300); conditions: Vas deferens

Chain of Delta-type opioid receptor (Rattus norvegicus, UniProt P33533) (P33533 whole entry): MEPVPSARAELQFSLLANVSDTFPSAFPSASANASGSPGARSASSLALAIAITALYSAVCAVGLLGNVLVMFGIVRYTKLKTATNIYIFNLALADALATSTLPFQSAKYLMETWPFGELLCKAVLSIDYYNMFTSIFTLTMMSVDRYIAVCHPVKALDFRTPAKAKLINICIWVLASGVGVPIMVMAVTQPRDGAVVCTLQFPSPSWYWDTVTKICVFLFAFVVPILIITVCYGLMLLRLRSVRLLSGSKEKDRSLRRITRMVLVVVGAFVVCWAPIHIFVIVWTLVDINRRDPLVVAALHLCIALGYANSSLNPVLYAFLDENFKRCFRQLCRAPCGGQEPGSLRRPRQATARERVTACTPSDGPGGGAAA
Chain of Delta-type opioid receptor (Mus musculus) (P32300 whole entry): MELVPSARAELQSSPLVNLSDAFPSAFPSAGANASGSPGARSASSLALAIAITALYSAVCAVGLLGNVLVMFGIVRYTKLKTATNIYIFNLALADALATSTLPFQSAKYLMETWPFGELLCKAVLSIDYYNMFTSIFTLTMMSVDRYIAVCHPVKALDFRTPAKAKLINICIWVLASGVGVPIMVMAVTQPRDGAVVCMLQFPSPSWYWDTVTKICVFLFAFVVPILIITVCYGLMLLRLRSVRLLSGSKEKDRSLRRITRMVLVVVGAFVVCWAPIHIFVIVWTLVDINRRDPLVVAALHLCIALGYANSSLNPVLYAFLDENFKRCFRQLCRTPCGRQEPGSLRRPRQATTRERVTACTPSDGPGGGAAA
Chain of Delta-type opioid receptor (Mus musculus, UniProt P32300) (P32300 whole entry): as above
Chain of Mu-type opioid receptor (Rattus norvegicus, UniProt P33535) (P33535 whole entry): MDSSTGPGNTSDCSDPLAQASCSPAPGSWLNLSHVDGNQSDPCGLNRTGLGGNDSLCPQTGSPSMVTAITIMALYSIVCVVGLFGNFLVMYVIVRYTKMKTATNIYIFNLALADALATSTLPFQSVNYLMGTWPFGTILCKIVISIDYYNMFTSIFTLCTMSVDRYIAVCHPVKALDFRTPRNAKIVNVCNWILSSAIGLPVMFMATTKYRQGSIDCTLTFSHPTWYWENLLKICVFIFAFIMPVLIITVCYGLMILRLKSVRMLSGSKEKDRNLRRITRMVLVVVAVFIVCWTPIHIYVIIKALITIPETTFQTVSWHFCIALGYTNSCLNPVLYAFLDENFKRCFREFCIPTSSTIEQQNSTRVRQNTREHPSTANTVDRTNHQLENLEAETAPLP
Chain of Mu-type opioid receptor (Cavia porcellus, UniProt P97266) (P97266 whole entry): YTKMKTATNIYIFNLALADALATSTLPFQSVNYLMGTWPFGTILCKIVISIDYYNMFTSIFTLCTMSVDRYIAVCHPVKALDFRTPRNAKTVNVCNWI

SMILES	IC50 [1] [nM]	IC50 [2] [nM]	Ki [3] [nM]	Ke [4] [nM]	Ki [5] [nM]	Selectivity [6]	Ke [7] [nM]
Cc1cc(O)cc(C)c1C[C@H](N)C(=O)N1Cc2ccccc2C[C@H]1C(=O)NCc1nc2ccccc2[nH]1	40.7	0.035					
Cc1cc(O)cc(C)c1C[C@H](N)C(=O)N1Cc2ccccc2C[C@H]1C(=O)N[C@@H](CC(=O)O)C(N)=O (H-[Dmt]-[Tic]-Asp-NH2)	> 10000		2560	7.58	0.289	8880	
CC(C)[C@H](NC(=O)[C@H](CC(=O)O)NC(=O)[C@H](Cc1ccccc1)NC(=O)[C@H](C)NC(=O)[C@@H](N)Cc1ccc(O)cc1)C(=O)N[C@H](C(=O)NCC(=O)O)C(C)C	> 1200	0.3	272		0.24	1140	
Cc1cc(O)cc(C)c1C[C@H](N)C(=O)N1Cc2ccccc2C[C@H]1C(=O)N[C@@H](C)c1nc2ccccc2[nH]1	71.7		0.411		0.063	6.5	
Cc1cc(O)cc(C)c1C[C@H](N)C(=O)N1Cc2ccccc2C[C@H]1C(=O)N[C@@H](Cc1nc2ccccc2[nH]1)C(=O)O	1560	0.015	21.7		0.042	516	
Cc1cc(O)cc(C)c1C[C@H](N)C(=O)N1Cc2ccccc2C[C@H]1C(=O)NCCc1nc2ccccc2[nH]1	108					82	4.78
C[C@@H](NC(=O)[C@@H](N)Cc1ccc(O)cc1)C(=O)N[C@@H](Cc1ccccc1)C(=O)NCC(=O)N[C@@H](Cc1ccc(O)cc1)C(=O)N1CCC[C@H]1C(=O)N[C@@H](CO)C(N)=O [DERMORPHIN]	1.21		1.22				
Cc1cc(O)cc(C)c1C[C@H](N)C(=O)N1Cc2ccccc2C[C@H]1C(=O)N[C@@H](CC(N)=O)C(=O)O (H-[Dmt]-[Tic]-Asn-OH)	> 10000		80.3		1.1	73	5.88
Cc1cc(O)cc(C)c1C[C@H](N)C(=O)N1Cc2ccccc2C[C@H]1C(=O)N[C@H](C)C(N)=O (H-[Dmt]-[Tic]-[dA]-NH2)	> 10000		47.5		0.301	158	25.1
Cc1cc(O)cc(C)c1C[C@H](N)C(=O)N1Cc2ccccc2C[C@H]1C(=O)N[C@H](C)c1nc2ccccc2[nH]1	6.36	0.026	0.233		0.047	5	
Cc1cc(O)cc(C)c1C[C@H](N)C(=O)N1Cc2ccccc2C[C@H]1C(=O)N[C@@H](CC(=O)O)c1nc2ccccc2[nH]1						122	
Cc1cc(O)cc(C)c1C[C@H](N)C(=O)N1Cc2ccccc2C[C@H]1C(=O)N[C@@H](C)C(N)=O (H-[Dmt]-[Tic]-Ala-NH2)						195	10

From ChEMBL document CHEMBL1135679, “Potent delta-opioid receptor agonists containing the Dmt-Tic pharmacophore” (J Med Chem, 2002)
